This note sets out measurements from publication PMC6421850 (The Journal of organic chemistry, 2018).

Where two headings read alike, the source gives them in different places.

In one data set the test system is A549 (lung carcinoma). The data set can be described thus: Antiproliferative activity, SRB assay, A549. The data set is classed as cell-based, human. In general terms: In SRB staining, fixed cells bind dye roughly in proportion to their protein.
In data set [1] the test system is MDA-MB-231 (triple-negative breast cancer). The data set can be described thus: Antiproliferative activity, SRB assay, MDA-MB-231. The data set is classed as cell-based, human.
The test system of data set [2] is MCF-7 (estrogen receptor-positive and HER2-negative breast cancer). Briefly: Antiproliferative activity, SRB assay, MCF-7. The data set is classed as cell-based, human.
For data set [3], the system named is KB (epidermoid carcinoma of the nasopharynx). Briefly: Antiproliferative activity, SRB assay, KB. The format is cell-based, human. Particulars: read-out: IC50 KB.
In data set [4] the test system is horse's blood (red blood cells). The data set can be described thus: In vitro hemolytic assay. The format is cell-based. Particulars: up to 500 μM.
For data set [5], the system named is MDA-MB-231 cells. The data set can be described thus: Cell cycle analysis by flow cytometry. The data set is classed as cell-based, human. Particulars: MDA-MB-231, 24 h; for accumulation of sub-G1 cells: dose-dependent; for effect on cell cycle progression: flow cytometry, PI staining; for propidium iodide (PI) signals: higher concentrations. The method in brief:
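MDA-MB-231 cells were exposed to test compound for 24 h at the indicated concentrations, with DMSO as vehicle control. DNA content was stained with propidium iodide/RNase. Cell-cycle distribution, including the sub-G1 fraction, was read by flow cytometry.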
(A flow cytometer gives signals particle by particle.)

Data set [6] has as its system KB-VIN (P-gp-overexpressing MDR subline of KB). The data set can be described thus: Antiproliferative activity, SRB assay, KB-VIN. Particulars: read-out: IC50 KB-VIN, 50% reduction relative to untreated cells.
Data set [7] has as its system MDA-MB-231 cells. The data set can be described thus: Immunocytochemistry. The format is cell-based, human. Particulars: MDA-MB-231, 24 h. The method in brief:
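MDA-MB-231 cells were seeded on chamber slides 24 h before a 24 h exposure, with 0.1% DMSO as control. Cells were fixed in 4% paraformaldehyde/PBS and permeabilised with 0.5% Triton X-100. They were probed with mouse anti-α-tubulin, then FITC anti-mouse IgG, with DAPI for nuclei. Confocal projections used 12–18 sections at 0.6–1 μm intervals. Each concentration was repeated at least twice.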

Data set [8] has as its system KB-VIN (P-gp-overexpressing MDR subline of KB).
Data set [9] concerns all tested human tumor cell lines, including MDR subline. Briefly: Antiproliferative activity, all tested human tumor cell lines. The data set is classed as cell-based. Particulars: read-out: IC50 values against all tested human tumor cell lines.
Setting [10] is: read-out: IC50 A549, SRB assay, 50% reduction relative to untreated cells.
Setting [11] is: read-out: IC50 MDA-MB-231, SRB assay, 50% reduction relative to untreated cells.
Where [12] appears, read: read-out: IC50 MCF-7, SRB assay, 50% reduction relative to untreated cells.
Where [13] appears, read: SRB assay, 50% reduction relative to untreated cells.
The mark [14] stands for this setting: Homo sapiens, A549, read-out: IC50 A549.
[15] abbreviates: Homo sapiens, MDA-MB-231, read-out: IC50 MDA-MB-231.
Setting [16] is: Homo sapiens, MCF7, read-out: IC50 MCF-7.

For the compound `C=CC(=C)CCC1(C)C(C)CC(O)C23C(=CC(OC(=O)/C=C/C=C/CCCCC)CC12)C(OC(C)=O)OC3OC(C)=O` (stereo not drawn) [Compound 19, corymbulosin A], the IC50 (commonly the point on the concentration scale where inhibition reaches its midpoint) stood at 450 nM with A549 (lung carcinoma) (setting [10]); 430 nM in data set [1] (setting [11]); 440 nM in data set [2] (setting [12]); 420 nM in data set [3] (setting [13]); 450 nM in data set [6]. Further, the “hemolytic activity (in words)” value in data set [4] is “most potent activity but only at the unusually high concentration of 500 μM”. The “accumulation of sub-G1 cells” value with MDA-MB-231 cells [5] is on record as “except with compound 19”. The “effect on cell cycle progression” value in the data set on MDA-MB-231 cells [5] is “no effect on cell cycle progression”.
`C=CC(=C)CC[C@]1(C)[C@H](C)C[C@H](OC)[C@@]23C(=C[C@H](OC(=O)CC)C[C@@H]12)[C@@H](OC(C)=O)O[C@H]3OC(C)=O` [Compound 4, (2R,5S,6S,8R,9R,10S,18R,−19S)-18,19-di-O-acetyl-18,19-epoxy-6-methoxy-2-propionyloxy-cleroda-3,13(16),14-triene]: the IC50 in the data set on A549 (lung carcinoma) (setting [10]) is 4600 nM; in data set [1] (setting [11]) it was 4950 nM; in data set [2] (setting [12]), 4940 nM; in data set [3] (setting [13]), 5190 nM; in data set [6] it was 4920 nM.
As to `C=CC(=C)CCC1(C)C(C)CC(O)C23C(=CC(OC(=O)C(C)CC)CC12)C(OC(C)=O)OC3OC(C)=O` (stereo not drawn) [Compound 17, 18,19-di-O-acetyl-18,19-epoxy-6-hydroxy-2-(2′-methylbutanoyloxy)cleroda-3,13-(16),14-triene], the IC50 was found to be 4150 nM in the data set on A549 (lung carcinoma) (setting [10]); 540 nM in data set [1] (setting [11]); 890 nM in data set [2] (setting [12]); 730 nM in [3] (setting [13]); 4070 nM in data set [6]. Also, the “accumulation of sub-G1 cells” value in the data set on MDA-MB-231 cells [5] is listed as “significant accumulations of sub-G1 cells”. The “effect on cell cycle progression” value with MDA-MB-231 cells [5] is listed as “no effect on cell cycle progression”. In the data set with MDA-MB-231 cells [5], the “propidium iodide (PI) signals” value is “decreased unusually and dramatically in all cells”.
On to `C=CC(=C)CC[C@]1(C)[C@H](C)C[C@H](OC(=O)CCCCCCCCC)[C@@]23C(=C[C@H](OC(C)=O)C[C@@H]12)[C@@H](OC(C)=O)O[C@H]3OC(C)=O` [Compound 9, (2R,5S,6S,8R,9R,10S,18R,19S)-2,18,19-tri-O-acetyl-18,19-epoxy-6-decanoyloxycleroda-cleroda-3,13(16),14-triene], for which the IC50 in the data set with A549 (lung carcinoma) (setting [10]) was determined as 40200 nM; in data set [1] (setting [11]), 20500 nM; in [2] (setting [12]), 31700 nM; in data set [3] (setting [13]) it was 19800 nM; in data set [6] it was 39200 nM.
As to `C=CC(=C)CC[C@]1(C)[C@H](C)C[C@H](OC)[C@@]23C(=C[C@H](OC(=O)C(C)C)C[C@@H]12)[C@@H](OC(C)=O)O[C@H]3OC(C)=O` [Compound 3, (2R,5S,6S,8R,9R,10S,18R,19S)-18,19-di-O-acetyl-18,19-epoxy-6-methoxy-2-isobutanoyloxycleroda-3,13(16),14-triene], the IC50 was 470 nM in the data set with A549 (lung carcinoma) (setting [10]); 490 nM in data set [1] (setting [11]); 500 nM in data set [2] (setting [12]); 450 nM in data set [3] (setting [13]); 490 nM in [8]. Besides, in the data set with MDA-MB-231 cells [5], the “accumulation of sub-G1 cells” value is “significant accumulations of sub-G1 cells”. Moreover, the “effect on cell cycle progression” value with MDA-MB-231 cells [5] is recorded as “no effect on cell cycle progression”. For the same compound, the “cell morphology (microtubules, chromatin)” value was “normal morphology with intact nuclei and a clear microtubule network” in the data set with MDA-MB-231 cells [7] (1.5 μM (3-fold IC50)); “fragmented and dispersed chromatin (arrowhead) with an apoptotic microtubule array” in the data set with MDA-MB-231 cells [7] (4.9 μM (10-fold IC50)). For the same compound, the induction of apoptosis entry in the data set with MDA-MB-231 cells [7] (1.5 and 4.9 μM) is “induced apoptosis in a dose-dependent manner”.
Take caseamembrin S [Compound 16]: the IC50 amounted to 580 nM in the data set with A549 (lung carcinoma) (setting [10]); 450 nM in data set [1] (setting [11]); 660 nM in [2] (setting [12]); 530 nM in data set [3] (setting [13]); 900 nM in data set [6]. The “accumulation of sub-G1 cells” value in the data set with MDA-MB-231 cells [5] is given as “significant accumulations of sub-G1 cells”. Further, the “effect on cell cycle progression” value in the data set on MDA-MB-231 cells [5] was “no effect on cell cycle progression”. In addition, in the data set with MDA-MB-231 cells [5], the “propidium iodide (PI) signals” value is “decreased unusually and dramatically in all cells”.
`CC(=O)O[C@H]1C(=O)[C@@]2(C)[C@H]([C@H](OC(=O)c3ccccc3)[C@]3(O)C[C@H](OC(=O)[C@H](O)[C@@H](NC(=O)c4ccccc4)c4ccccc4)C(C)=C1C3(C)C)[C@]1(OC(C)=O)CO[C@@H]1C[C@@H]2O` [Paclitaxel, reference compound]: the IC50 in the data set on A549 (lung carcinoma) (setting [14]) is 6.53 nM; in [1] (setting [15]), 8.36 nM; in data set [2] (setting [16]) it was 12.1 nM; in data set [3] (Homo sapiens) it was 7.07 nM.
For the compound `C=CC(=C)CC[C@]1(C)[C@H]2C[C@@H](OC(=O)C(C)CC)C=C3[C@H](OC(C)=O)O[C@H](OC(C)=O)[C@@]32[C@H](O)C[C@@H]1C` (stereo partly drawn) [Compound 18, caseamembrin E], the IC50 was 530 nM with A549 (lung carcinoma) (setting [14]); 400 nM in data set [1] (setting [15]); 550 nM in [2] (setting [16]); 430 nM in data set [3] (Homo sapiens); 400 to 1000 nM in data set [9].
As for `C=CC(=C)CC[C@]1(C)[C@H](C)C[C@H](OC)[C@@]23C(=C[C@H](OC(=O)[C@@H](C)CC)C[C@@H]12)[C@@H](OC(C)=O)O[C@H]3OC(C)=O` [Compound 6, (2R,5S,6S,−8R,9R,10S,18R,19S)-18,19-di-O-acetyl-18,19-epoxy-6-methoxy-2-(2′-methylbutanoyloxy)-cleroda-3,13(16),14-triene], the IC50 in the data set on A549 (lung carcinoma) (setting [10]) worked out at 5040 nM; in [1] (setting [11]), 4900 nM; in data set [2] (setting [12]), 5820 nM; in [3] (setting [13]), 5230 nM; in data set [6], 5190 nM.
The corresponding values for `C=CC(=C)CC[C@]1(C)[C@H](C)C[C@H](OC(=O)CCCCC)[C@@]23C(=C[C@H](O)C[C@@H]12)[C@@H](OC(C)=O)O[C@H]3OC(C)=O` [Compound 14, (2R,5S,6S,8R,−9R,10S,18R,19S)-18,19-di-O-acetyl-18,19-epoxy-2-hydroxy-6-hexanoyloxycleroda-3,13(16),14-triene] are 4760 nM, 4730 nM, 5190 nM, 4740 nM and 4880 nM.
